SIRT5 block – blocks human SIRT5 desuccinylation of peptide. AID 652115. Purified SirT5, succinyl-peptide AMC, trypsin-coupled fluorescence. actives 1.1% (n = 330,000). Q9NXA8. inhibition, % at 15 µM; in the data active means inhibition above about 15%
Target sequence (Q9NXA8 whole entry, looked up): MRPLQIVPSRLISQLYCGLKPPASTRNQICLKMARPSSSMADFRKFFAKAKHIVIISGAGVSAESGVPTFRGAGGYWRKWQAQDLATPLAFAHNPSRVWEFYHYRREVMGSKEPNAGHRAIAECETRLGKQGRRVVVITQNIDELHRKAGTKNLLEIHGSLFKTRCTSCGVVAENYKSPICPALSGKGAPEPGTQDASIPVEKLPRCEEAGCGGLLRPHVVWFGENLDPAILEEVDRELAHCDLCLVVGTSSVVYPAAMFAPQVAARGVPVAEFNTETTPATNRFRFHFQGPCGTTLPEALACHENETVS
ARNT-TACC3 inh – ARNT/TACC3 interaction disruption. Q9Y6A5. inhibition, % at 9.99 µM. actives 0.66% (n = 390,000). AlphaScreen His-ARNT PAS-B/GST-TACC3 binding, luminescence; TACC3 fragment carries E629A point mutation;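 active means mean inhibition of replicates at least 50% and at least half of replicates each reaching 50%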;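 further: 0% = complete ARNT plus TACC3 wells and 100% = ARNT alone without TACC3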
FN deposit inh – fibronectin deposition inhibition; inhibition, % at 12.6 µM; AID 743247; AH1F fibroblasts, Alexa488-fibronectin deposition fluorescence, overnight; actives 0.086% (n = 350,000);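 active means mean inhibition across replicates of 30% or more, regardless of how many single replicates reach that level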;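 further: positive control wells lacked labelled fibronectin entirely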
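material = AH1F fibroblast monolayer depositing Alexa488-labelled fibronectin into matrix | amount = 10000 AH1F cells/well | buffer or medium = DMEM plus 2% serum, read in PBS | incubation = 1 h cell adhesion before compound, then overnight fibronectin incubation | detection = fluorescence at 485 nm excitation, 525 nm emission | evaluation = percent inhibition as loss of matrix-bound fibronectin fluorescence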
XiGFP reactiv – reactivates the inactive X chromosome in mouse fibroblasts; XiGFP mouse fibroblasts, % GFP-positive cells imaging, 3 d; cells co-treated with 5-aza-dC sensitizer; scaled so ellipticine positive control = 100%; actives 0.055% (n = 360,000); activation, % at 7.58 µM;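 active means mean normalized replicate activation at least 10% and every replicate at or above 10%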;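 further: 0% = median of on-plate neutral control wells and 100% = ellipticine 6 µM median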
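Assay system – SV40-immortalized XiGFP fibroblast cells, line 68-5-11 · Buffer or medium – DMEM supplemented with 5-aza-dC as sensitizing agent · Dosing – one concentration, pinned · Benchmarks – positive control ellipticine, 6 µM final · Times – 3 days compound exposure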
DENV2 CPE – DENV2-induced cell death inhibition; DENV2-infected cells, cytopathic effect rescue, plate reader; CPE inhibition, % at 9.99 µM; actives 1.7% (n = 350,000); AID 651640; in the data active means CPE inhibition above about 20%, passing the limit was not always enough; tested in BHK-21 cells;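 further: 0% = median of neutral control wells and 100% = median of positive control wells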
FGF22 binding – FGF22 (human) thermal shift binding; recombinant FGF22 thermal shift, SYPRO orange fluorescence; percent of sucrose octasulfate shift, DMSO zero; actives 1.5% (n = 340,000); activity (Tm shift, normalised), % at 9.99 µM;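 active means mean Tm shift, scaled 0 neutral to 100 positive control, at about 1.3% or above, every replicate too, limit read from the data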
Target sequence (Q9HCT0 whole entry, looked up): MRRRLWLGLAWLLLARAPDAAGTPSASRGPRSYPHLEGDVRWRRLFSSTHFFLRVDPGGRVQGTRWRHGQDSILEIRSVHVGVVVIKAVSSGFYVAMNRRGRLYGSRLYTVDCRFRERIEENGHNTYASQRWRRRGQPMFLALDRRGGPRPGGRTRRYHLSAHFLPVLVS
Numbers without * were called inactive; ? = inconclusive; · = not tested or not shown; + = active, no number. Hits are enriched below; roughly 3.8% of the tested compounds scored in any of these assays.

SMILES	SIRT5 block	ARNT-TACC3 inh	FN deposit inh	XiGFP reactiv	DENV2 CPE	FGF22 binding
Cc1cc(C(=O)N/N=C/c2c(C)[nH]n(-c3ccccc3)c2=O)n[nH]1	-3.6	84.3*	1.3	0.1	0.6	0.0
CC(=O)c1ccccc1NC(=O)COC(=O)/C=C/c1cccs1	-4.3	0.6	2.4	0.8	-1.5	-0.1
CC(C)NC(=O)Nc1ccc2c(c1)C(=O)N([C@@H](C)CO)C[C@@H](C)[C@@H](CN(C)C(=O)Nc1cccc3ccccc13)OCCCC[C@@H](C)O2	1.0	29.5	·	0.0	-5.0	-0.6
Cc1ncc(CO)c(/C=N/NC(=O)c2ccccc2Br)c1O	-3.6	60.8*	3.4	0.1	8.0	0.1
COc1ccc(C(=O)N/N=C/c2c(CO)cnc(C)c2O)cc1	-4.4	72.1*	0.4	1.2	?	43.8*
Cc1ccccc1S(=O)(=O)NCC[C@@H]1CC[C@H](NC(=O)Nc2cccc(Cl)c2)[C@@H](CO)O1	1.3	-15.9	-24.7	-0.1	4.2	-0.1
CCCNC(=O)N1[C@H](CO)[C@@H](c2ccccc2C2=CCCC2)[C@@H]1C#N	2.9	·	-5.5	0.1	7.4	0.0
CCC(C)[C@H](NS(=O)(=O)c1ccc(F)cc1Br)C(=O)OC (some centres not stated)	·	-2.6	3.8	-0.1	17.8	43.1*
CCOc1ccccc1Nc1cc2n(c(=O)n1)CCc1cc(OC)c(OC)cc1-2	0.6	17.7	21.7	0.0	5.2	42.2
COC(=O)c1sccc1NC(=O)c1cnc2cc(C)nn2c1C	-0.3	-0.3	·	0.0	3.1	42.9*
C[C@@H]1CN([C@H](C)CO)C(=O)Cc2cc(NC(=O)c3ccncc3)ccc2O[C@H]1CN(C)C(=O)Nc1cccc2ccccc12	7.0	4.7	10.0	0.1	17.7	·
COc1cccc(CNC(=O)[C@@H]2CCCN2C(=O)[C@H]2CCCCN2C(=O)c2ccc(Cl)cc2)c1	-0.9	·	2.9	-0.1	77.9*	-0.3
O=C1NCC2=C1C(c1ccc(Br)cc1)Nc1ccccc1N2 (configuration not stated)	·	+	·	·	·	·
COCC(=O)N1[C@@H](CO)[C@@H]2c3ccccc3N(C(=O)c3cccc(OC)c3)C[C@@H]21	2.4	-9.1	·	0.4	-6.2	-0.3
Cc1nc(S(=O)(=O)N(C)Cc2ccccc2)c(C#N)c(C)c1Cl	17.3*	·	-3.4	·	·	·
Cc1ccc(/C=C/C(=O)Nc2ccc(S(N)(=O)=O)cc2)o1	-3.1	-11.1	·	0.1	-6.5	0.5
CO[C@H]1CN(C)C(=O)c2cc(NC(=O)NC(C)C)ccc2OC[C@H](C)N(C(=O)NC(C)C)C[C@@H]1C	-2.6	0.8	0.2	0.6	10.5	0.1
C[C@H]1CN([C@@H](C)CO)C(=O)c2cc(NC(=O)Cc3ccccc3)ccc2O[C@@H]1CN(C)Cc1ccc(Oc2ccccc2)cc1	17.0*	2.8	23.2	0.1	-1.2	-0.4
C[C@@H]1CN([C@H](C)CO)C(=O)c2c(c3ccccc3n2C)-c2ccccc2CO[C@@H]1CN(C)Cc1ccc(Cl)c(Cl)c1	4.4	·	-1.9	-0.6	1.9	0.4
COc1ccc(N2c3ccccc3CN(Cc3ccccc3)CC2Cc2cc(OC)c(OC)c(OC)c2)cc1 (configuration not stated)	·	·	-1.7	0.0	-6.9	43.6*
Cc1ccc(SCC(=O)OC(C)C(=O)NCc2ccccc2)cc1 (configuration not stated)	10.3	-6.0	-3.7	0.0	64.4*	-0.3

From PubChem
